{"source": "paper PMC10213863", "about": "(Cell Reports Medicine, 2023)", "key": {"[1]": {"tested_on": "NZB/W F1 mice", "assay": "Mouse NZB/W F1 model of lupus, MHV370 in food", "format": "in vivo", "procedure,_shortened": "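NZB/W F1 mice entered at 23 weeks and were randomized into groups of 14 (mean proteinuria 0.1–0.5 mg/mL). They were dosed with test compound in food. Weight was recorded twice weekly; proteinuria weekly by quantitative protein assay (BSA standard). Serum IgG autoantibodies were measured by ELISA at 1:100 or 1:300, with DWEYS peptide for NMDAR, HRP anti-IgG (1:10′000) and TMB. Kidney IgG was stained by IHC; positive/total area was averaged over ten sections per mouse.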"}, "[2]": {"target": "T1, TLR9 (Homo sapiens, UniProt Q9NR96)", "T1 sequence (Q9NR96 26-1032)": "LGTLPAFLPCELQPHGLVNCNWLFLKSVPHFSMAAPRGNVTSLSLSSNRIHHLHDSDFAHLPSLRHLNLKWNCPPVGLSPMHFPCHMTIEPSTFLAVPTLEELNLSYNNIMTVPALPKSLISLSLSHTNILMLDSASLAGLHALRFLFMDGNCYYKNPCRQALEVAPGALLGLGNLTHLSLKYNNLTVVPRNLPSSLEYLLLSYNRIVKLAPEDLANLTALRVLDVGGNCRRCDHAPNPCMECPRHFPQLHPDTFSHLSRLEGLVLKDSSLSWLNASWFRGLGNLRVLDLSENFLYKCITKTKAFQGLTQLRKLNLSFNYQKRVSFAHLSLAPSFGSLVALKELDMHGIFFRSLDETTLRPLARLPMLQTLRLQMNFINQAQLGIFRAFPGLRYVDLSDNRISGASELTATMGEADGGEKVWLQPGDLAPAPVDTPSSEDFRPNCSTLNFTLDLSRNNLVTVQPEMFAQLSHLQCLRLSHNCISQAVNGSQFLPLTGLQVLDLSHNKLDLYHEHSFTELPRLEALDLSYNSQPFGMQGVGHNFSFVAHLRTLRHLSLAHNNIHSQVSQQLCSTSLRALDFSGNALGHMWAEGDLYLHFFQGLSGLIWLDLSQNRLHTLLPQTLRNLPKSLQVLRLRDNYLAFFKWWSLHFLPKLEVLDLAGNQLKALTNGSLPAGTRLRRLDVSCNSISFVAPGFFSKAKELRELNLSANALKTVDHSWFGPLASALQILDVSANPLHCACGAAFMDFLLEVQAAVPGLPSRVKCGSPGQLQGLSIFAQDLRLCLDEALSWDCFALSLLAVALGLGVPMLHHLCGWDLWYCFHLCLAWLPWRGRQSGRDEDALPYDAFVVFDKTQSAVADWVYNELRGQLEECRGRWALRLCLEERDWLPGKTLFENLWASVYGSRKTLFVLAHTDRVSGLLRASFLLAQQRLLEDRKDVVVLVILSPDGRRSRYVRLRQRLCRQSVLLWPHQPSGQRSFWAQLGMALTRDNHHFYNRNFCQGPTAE", "assay": "Isolated human pDC assay, ODN2216-driven IFN-α", "format": "cell-based", "details": "fixed dose of MHV370", "procedure,_shortened": "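pDCs were negatively enriched from PBMCs and resuspended in RPMI1640 with 10 ng/mL recombinant human IL-3. They were pre-treated 30 min with test compound or 0.25% v/v DMSO. Stimulation was 20 h at 37°C, 5% CO2 with ssRNA40 (10 μg/mL plus 25 μg/mL DOTAP) or ODN2216 (0.3 μM). IFN-α in supernatants was read by AlphaLisa; viability by CellTiter-Glo.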"}, "[3]": {"target": "T2, TLR8 (Homo sapiens, UniProt Q9NR97)", "T2 sequence (Q9NR97 27-1041)": "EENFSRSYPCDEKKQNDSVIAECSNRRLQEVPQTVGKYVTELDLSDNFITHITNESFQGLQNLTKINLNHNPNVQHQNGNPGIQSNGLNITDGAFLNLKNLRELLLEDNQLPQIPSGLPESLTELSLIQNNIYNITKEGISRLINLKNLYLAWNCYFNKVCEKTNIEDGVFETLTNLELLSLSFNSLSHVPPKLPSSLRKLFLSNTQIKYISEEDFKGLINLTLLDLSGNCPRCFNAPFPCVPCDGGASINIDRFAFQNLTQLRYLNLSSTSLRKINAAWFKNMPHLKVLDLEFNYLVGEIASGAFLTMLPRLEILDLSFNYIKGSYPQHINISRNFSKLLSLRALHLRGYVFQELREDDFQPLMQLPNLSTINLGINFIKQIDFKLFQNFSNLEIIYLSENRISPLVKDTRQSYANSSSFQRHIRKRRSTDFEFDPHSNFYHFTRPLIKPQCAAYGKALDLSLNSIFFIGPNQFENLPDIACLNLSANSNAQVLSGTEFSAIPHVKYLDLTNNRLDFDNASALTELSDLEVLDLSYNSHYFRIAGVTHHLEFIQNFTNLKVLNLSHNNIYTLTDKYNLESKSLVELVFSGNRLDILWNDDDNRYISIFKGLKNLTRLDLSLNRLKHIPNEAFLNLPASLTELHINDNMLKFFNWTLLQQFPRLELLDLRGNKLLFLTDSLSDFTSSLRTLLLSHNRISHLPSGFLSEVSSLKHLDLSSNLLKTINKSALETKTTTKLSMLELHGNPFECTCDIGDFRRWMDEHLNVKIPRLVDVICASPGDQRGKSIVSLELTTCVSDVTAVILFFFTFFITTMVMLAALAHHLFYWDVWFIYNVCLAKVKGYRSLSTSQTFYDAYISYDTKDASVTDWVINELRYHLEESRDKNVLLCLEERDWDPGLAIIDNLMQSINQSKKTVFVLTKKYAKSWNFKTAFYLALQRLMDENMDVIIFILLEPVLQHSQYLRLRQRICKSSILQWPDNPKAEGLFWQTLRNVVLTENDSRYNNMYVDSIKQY", "assay": "Human PBMC assay, ssRNA-induced TNF", "format": "cell-based", "procedure,_shortened": "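Human PBMCs were pre-incubated 30 min with test compound, then stimulated with the respective TLR or IL-1R agonist at doses from earlier work. Cytokines in supernatants were quantified by immunoassay. Viability across the dose range was checked by CellTiter-Glo.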"}, "[4]": {"tested_on": "human PBMCs, monocytes, neutrophils, human blood", "assay": "Cell viability in profiling assays", "format": "cell-based", "details": "human primary cells; concentrations of up to 10 μM", "procedure,_shortened": "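Toxicity counter-screens were run within each primary-cell assay across the test-compound dose range. PBMCs, isolated monocytes and neutrophils were read by CellTiter-Glo. Diluted whole blood was read by ATPlite luminescence.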"}, "[5]": {"details": "0.1% MHV370 in food, kidney histology"}, "[6]": {"details": "MHV370-laced food, at termination"}}}
{"compound": "Cc1cc(N2CCc3c(c(C)nn3CC34CCC(NC(=O)[C@@H]5COCCN5)(CC3)CC4)C2)c2cnn(C)c2n1", "note": "[MHV370, (S)-N-(4-((5-(1,6-dimethyl-1H-pyrazolo[3,4-b]pyridin-4-yl)-3-methyl-4,5,6,7-tetrahydro-1H-pyrazolo[4,3-c]pyridin-1-yl)methyl)bicyclo[2.2.2]octan-1-yl)morpholine-3-carboxamide]", "values": [{"measurement": "inhibition of proteinuria at low dose", "setting": "[1]; 0.01% MHV370 in food", "result": "already achieved"}, {"measurement": "IgG deposits in the glomeruli", "setting": "[1]; [5]", "result": "reduced"}, {"measurement": "glomerulopathy", "setting": "[1]; [5]", "result": "reduced"}, {"measurement": "infiltration of kidneys with CD45R+ B cells", "setting": "[1]; [5]", "result": "reduced"}, {"measurement": "infiltration of kidneys with CD138+ plasma cells", "setting": "[1]; [5]", "result": "reduced"}, {"measurement": "proteinuria", "setting": "[1]; MHV370-laced food", "result": "effectively prevented"}, {"measurement": "blood urea nitrogen (BUN)", "setting": "[1]; [6]", "result": "moderately reduced"}, {"measurement": "serum levels of CXCL13", "setting": "[1]; [6]", "result": "significantly reduced"}, {"measurement": "IgG autoantibody levels against NMDAR", "setting": "[1]; serum at termination", "result": "reduced"}, {"measurement": "IgG autoantibody levels against Smith (Sm)", "setting": "[1]; serum at termination", "result": "reduced"}, {"measurement": "IgG autoantibody levels against ribosomal P (RiboP)", "setting": "[1]; serum at termination", "result": "reduced"}, {"measurement": "serum antibodies against double-stranded DNA (dsDNA)", "setting": "[1]; serum at termination", "result": "not reduced"}, {"measurement": "serum antibodies against histones", "setting": "[1]; serum at termination", "result": "not reduced"}, {"measurement": "ODN2216/TLR9-dependent IFN-α secretion from pDCs", "setting": "[2]", "result": "did not block"}, {"measurement": "IC50", "setting": "[3]", "result": "70 ± 7.4", "unit": "nM"}, {"measurement": "cell toxicity", "setting": "[4]", "result": "did not lead to cell toxicity"}]}
